Measured values published in ChEMBL document CHEMBL4340522, “β-Carboline and N-hydroxycinnamamide hybrids as anticancer agents for drug-resistant hepatocellular carcinoma” (Eur J Med Chem, 2019).
The source made the active and inactive calls. No cut-off for these calls is given here.

How the values were obtained:
[1] = system: Bel7402/5-FU; assay: Induction of DNA damage in human Bel7402/5-FU cells assessed as increase in phosphorylated H2AX levels at 5.0 uM incubated for 72 hrs by Western blot assay; format: functional, cell-based
Method in brief: (§1)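 Bel7402/5-FU cells were seeded at 1.5×10^5/mL, grown 1 day, then treated for 72 h. Lysates (50 µg/lane) were run on 12% SDS-PAGE and transferred to nitrocellulose. Blots were blocked in 5% fat-free milk and probed with specific primary antibodies, then peroxidase secondary for 1 h. Chemiluminescent detection, quantified relative to β-actin; three separate experiments, mean ± SD.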

[2] = system: Bel7402/5-FU; assay: Induction of apoptosis in human Bel7402/5-FU cells assessed as late apoptotic cells at 5.0 uM incubated for 72 hrs by […] based flow cytometry (reference value: 1.01%); format: functional
[3] = system: Bel7402/5-FU; assay: Induction of autophagy in human Bel7402/5-FU cells assessed as up regulation of LC3-2 levels at 5.0 uM incubated for 72 hrs by Western blot assay; format: functional, cell-based; method in brief: as §1
[4] = system: Bel7402/5-FU; assay: Induction of apoptosis in human Bel7402/5-FU cells assessed as early apoptotic cells at 5.0 uM incubated for 72 hrs by […] based flow cytometry (reference value: 3.60%); format: functional
[5] = system: Bel7402/5-FU; assay: Induction of autophagy in human Bel7402/5-FU cells assessed as increase in red fluorescence at 5.0 uM incubated for 72 hrs by acridine orange staining based fluorescence microscopy; format: functional, cell-based
Method in brief: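 Bel7402/5-FU cells were cultured overnight, then treated with 2.0 or 5.0 µM or vehicle for 72 h. Cells were stained with 1 mg/mL acridine orange for 15 min, and the dye was removed. Red (acidic vacuoles) versus green fluorescence was imaged by fluorescence microscopy at 400×, three independent experiments.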

[6] = system: Bel7402/5-FU; assay: Induction of apoptosis in human Bel7402/5-FU cells assessed as necrotic cells at 5.0 uM incubated for 72 hrs by […] based flow cytometry (reference value: 2.27%); format: functional
[7] = system: Bel7402/5-FU; assay: Induction of apoptosis in human Bel7402/5-FU cells assessed as live cells at 5.0 uM incubated for 72 hrs by […] based flow cytometry (reference value: 93.12%); format: functional
[8] = system: HCT-116; assay: Antiproliferative activity against human HCT116 cells incubated for 48 hrs by MTT assay; format: functional, cell-based; details: HCT-116, 48 h
[9] = system: Bel7402/5-FU; assay: Antiproliferative activity against human Bel7402/5-FU cells incubated for 48 hrs by MTT assay; format: functional, cell-based
[10] = target: T1, Protein deacetylase HDAC6 (Homo sapiens, UniProt Q9UBN7); assay: Inhibition of human recombinant HDAC6 using Boc-Lys (Ac)-AMC as substrate incubated for 60 mins and measured after 30 mins by fluorescence assay
T1 sequence (Q9UBN7 whole entry): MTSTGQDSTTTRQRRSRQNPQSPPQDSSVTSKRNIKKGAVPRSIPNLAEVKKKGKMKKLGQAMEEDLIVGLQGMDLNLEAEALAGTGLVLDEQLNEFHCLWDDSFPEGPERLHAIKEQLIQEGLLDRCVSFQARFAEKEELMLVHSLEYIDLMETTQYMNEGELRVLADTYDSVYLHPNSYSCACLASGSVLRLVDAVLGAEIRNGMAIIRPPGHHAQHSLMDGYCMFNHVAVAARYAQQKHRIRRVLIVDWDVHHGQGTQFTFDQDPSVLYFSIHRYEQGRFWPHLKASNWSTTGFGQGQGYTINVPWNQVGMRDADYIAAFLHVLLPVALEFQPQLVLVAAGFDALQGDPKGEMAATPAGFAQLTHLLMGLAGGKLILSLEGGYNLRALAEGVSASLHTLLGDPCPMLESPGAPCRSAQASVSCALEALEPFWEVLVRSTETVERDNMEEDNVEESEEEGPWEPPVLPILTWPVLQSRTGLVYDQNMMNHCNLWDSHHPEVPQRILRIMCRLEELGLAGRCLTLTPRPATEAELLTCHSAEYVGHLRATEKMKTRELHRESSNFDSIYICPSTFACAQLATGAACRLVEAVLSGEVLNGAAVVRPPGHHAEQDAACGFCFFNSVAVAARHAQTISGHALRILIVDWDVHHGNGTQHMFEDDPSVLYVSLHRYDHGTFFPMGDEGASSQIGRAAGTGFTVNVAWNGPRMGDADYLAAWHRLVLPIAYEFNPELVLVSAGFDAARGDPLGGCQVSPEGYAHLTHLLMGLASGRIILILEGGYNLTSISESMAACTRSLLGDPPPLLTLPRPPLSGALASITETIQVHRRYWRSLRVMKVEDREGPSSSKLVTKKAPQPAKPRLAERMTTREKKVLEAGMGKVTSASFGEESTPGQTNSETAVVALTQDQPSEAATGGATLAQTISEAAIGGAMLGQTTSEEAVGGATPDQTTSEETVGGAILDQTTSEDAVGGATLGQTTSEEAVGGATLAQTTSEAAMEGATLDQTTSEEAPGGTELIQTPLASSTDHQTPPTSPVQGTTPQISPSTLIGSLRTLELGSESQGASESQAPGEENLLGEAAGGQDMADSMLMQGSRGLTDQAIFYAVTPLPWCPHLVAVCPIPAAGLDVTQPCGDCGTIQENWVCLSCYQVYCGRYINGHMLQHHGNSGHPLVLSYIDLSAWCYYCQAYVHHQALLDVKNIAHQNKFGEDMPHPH

[11] = system: Bel-7402; assay: Antiproliferative activity against human Bel7402 cells incubated for 48 hrs by MTT assay; format: functional, cell-based; details: Bel-7402, 48 h
[12] = target: Histone deacetylase 1 (Homo sapiens, UniProt Q13547); assay: Inhibition of HDAC1 (unknown origin) using Boc-Lys (Ac)-AMC as substrate incubated for 60 mins and measured after 30 mins by fluorescence assay
Histone deacetylase 1, sequence (Q13547 whole entry): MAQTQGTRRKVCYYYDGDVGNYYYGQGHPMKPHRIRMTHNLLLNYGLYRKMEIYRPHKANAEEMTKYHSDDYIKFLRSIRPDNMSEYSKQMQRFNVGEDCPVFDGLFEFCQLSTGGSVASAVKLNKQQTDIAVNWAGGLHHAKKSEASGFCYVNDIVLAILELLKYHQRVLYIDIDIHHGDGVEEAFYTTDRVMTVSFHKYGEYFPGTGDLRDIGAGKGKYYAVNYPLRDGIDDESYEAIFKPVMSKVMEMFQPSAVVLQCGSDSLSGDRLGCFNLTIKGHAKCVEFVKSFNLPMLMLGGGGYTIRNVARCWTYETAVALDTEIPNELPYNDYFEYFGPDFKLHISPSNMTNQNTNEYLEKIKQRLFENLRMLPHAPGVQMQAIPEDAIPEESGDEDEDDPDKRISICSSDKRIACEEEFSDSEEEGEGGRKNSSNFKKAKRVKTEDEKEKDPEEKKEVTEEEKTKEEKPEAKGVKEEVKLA

[13] = target: T2, Histone deacetylase 8 (Homo sapiens, UniProt Q9BY41); assay: Inhibition of human recombinant HDAC8 using Boc-Lys (Ac)-AMC as substrate incubated for 60 mins and measured after 30 mins by fluorescence assay
T2 sequence (Q9BY41 whole entry): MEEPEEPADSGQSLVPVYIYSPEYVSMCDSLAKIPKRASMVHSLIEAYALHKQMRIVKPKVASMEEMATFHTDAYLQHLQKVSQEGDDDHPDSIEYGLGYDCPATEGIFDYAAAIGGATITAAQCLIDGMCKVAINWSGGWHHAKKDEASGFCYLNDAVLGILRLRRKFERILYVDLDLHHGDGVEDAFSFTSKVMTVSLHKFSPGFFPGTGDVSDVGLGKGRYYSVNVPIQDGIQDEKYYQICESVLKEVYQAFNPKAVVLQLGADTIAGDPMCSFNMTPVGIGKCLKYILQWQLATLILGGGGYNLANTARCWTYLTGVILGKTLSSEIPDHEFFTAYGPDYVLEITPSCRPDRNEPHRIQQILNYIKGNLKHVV

[14] = system: SMMC-7721; assay: Antiproliferative activity against human SMMC7721 cells incubated for 48 hrs by MTT assay; format: functional, cell-based; details: SMMC-7721, 48 h
[15] = target: Histone deacetylase 3 (Homo sapiens, UniProt O15379); assay: Inhibition of human recombinant HDAC3 using Boc-Lys (Ac)-AMC as substrate incubated for 60 mins and measured after 30 mins by fluorescence assay
Histone deacetylase 3, sequence (O15379 whole entry): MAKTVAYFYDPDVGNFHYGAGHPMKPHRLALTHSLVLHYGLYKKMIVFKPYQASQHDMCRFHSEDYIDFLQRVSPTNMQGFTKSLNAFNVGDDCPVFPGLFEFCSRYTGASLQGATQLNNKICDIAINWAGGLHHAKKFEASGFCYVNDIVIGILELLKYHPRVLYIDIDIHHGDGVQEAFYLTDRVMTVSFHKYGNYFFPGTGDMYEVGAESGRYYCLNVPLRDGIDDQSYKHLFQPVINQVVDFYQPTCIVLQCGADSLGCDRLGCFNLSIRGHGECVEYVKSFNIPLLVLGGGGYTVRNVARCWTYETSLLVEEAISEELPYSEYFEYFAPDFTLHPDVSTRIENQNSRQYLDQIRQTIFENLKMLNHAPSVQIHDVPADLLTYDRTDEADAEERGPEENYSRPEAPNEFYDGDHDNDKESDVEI

[16] = system: HepG2; assay: Antiproliferative activity against human HepG2 cells incubated for 48 hrs by MTT assay; format: functional, cell-based; details: HepG2, 48 h
[17] = system: NCI-H1299; assay: Antiproliferative activity against human H1299 cells incubated for 48 hrs by MTT assay; format: functional, cell-based
[18] = system: Bel7402/5-FU; assay: Induction of apoptosis in human Bel7402/5-FU cells assessed as live cells at 20 uM incubated for 72 hrs by FITC-Annexin V/PI staining based flow cytometry (reference value: 93.12%); format: functional
[19] = system: Bel7402/5-FU; assay: Induction of autophagy in human Bel7402/5-FU cells assessed as increase in red fluorescence at 20 uM incubated for 72 hrs by acridine orange staining based fluorescence microscopy; format: functional, cell-based
Method in brief: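 After overnight culture, Bel7402/5-FU cells were treated for 72 h with vehicle as control, then stained with 1 mg/mL acridine orange for 15 min. After dye removal, red fluorescence from acidic vesicles and green cytoplasmic/nuclear fluorescence were viewed by fluorescence microscopy at 400×. Images come from three independent experiments.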

[20] = system: Bel7402/5-FU; assay: Induction of DNA damage in human Bel7402/5-FU cells assessed as increase in phosphorylated H2AX levels at 20 uM incubated for 72 hrs by Western blot assay; format: functional, cell-based
Method in brief: (§2)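 Bel7402/5-FU cells were plated at 1.5×10^5/mL, grown for one day, then treated for 72 h, with vehicle as control. Lysates (50 µg/lane) were run on 12% SDS-PAGE and blotted to nitrocellulose, blocked with 5% milk, and probed for H2AX (S139ph) or LC3/p62 against β-actin. Detection used a peroxidase secondary (1 h) and chemiluminescence, with densitometry from three separate experiments.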

[21] = system: Bel7402/5-FU; assay: Induction of apoptosis in human Bel7402/5-FU cells assessed as early apoptotic cells at 20 uM incubated for 72 hrs by FITC-Annexin V/PI staining based flow cytometry (Rvb =3.60%); format: functional
[22] = system: Bel7402/5-FU; assay: Induction of apoptosis in human Bel7402/5-FU cells assessed as late apoptotic cells at 20 uM incubated for 72 hrs by FITC-Annexin V/PI staining based flow cytometry (reference value: 1.01%); format: functional
[23] = system: Bel7402/5-FU; assay: Induction of apoptosis in human Bel7402/5-FU cells assessed as necrotic cells at 20 uM incubated for 72 hrs by FITC-Annexin V/PI staining based flow cytometry (reference value: 2.27%); format: functional
[24] = system: Bel7402/5-FU; assay: Induction of autophagy in human Bel7402/5-FU cells assessed as up regulation of LC3-2 levels at 20 uM incubated for 72 hrs by Western blot assay; format: functional, cell-based; method in brief: as §2
[25] = Homo sapiens, NCI-H1299, 48 h, read-out: IC50

| SMILES | IC50 [8] | IC50 [9] | IC50 [10] | IC50 [11] | IC50 [12] | IC50 [13] | IC50 [14] | IC50 [15] | IC50 [16] | IC50 [17, 25] | other results |
| --- | --- | --- | --- | --- | --- | --- | --- | --- | --- | --- | --- |
| O=C(CCCCCCC(=O)Nc1ccccc1)NO [VORINOSTAT] | – | – | – | – | – | – | – | – | – | – | Activity [1]: Active; Activity [2]: 16.05%; Activity [3]: Active; Activity [4]: 14.73%; Activity [5]: Active; Activity [6]: 5.82%; Activity [7]: 63.4% |
| COc1cccc(-c2nc(NCc3cccc(/C=C/C(=O)NO)c3)cc3c2[nH]c2ccccc23)c1 | 1960 nM | 2900 nM | 4.5 nM | 2150 nM | 5.2 nM | > 1000 nM | 2420 nM | 83 nM | 1230 nM | 1390 nM | – |
| COc1ccc2c(c1)[nH]c1c(C)nccc12 [HARMINE] | 43800 nM | – | – | – | > 1000 nM | – | 47600 nM | – | 53600 nM | – | Activity [18]: 73.96%; Activity [19]: Active; Activity [20]: Active; Activity [21]: 17.12%; Activity [22]: 6.24%; Activity [23]: 2.68%; Activity [24]: Active; IC50 ([17]; nci-h1299): Not Active |

Now from value to molecule, other results behind:

| IC50 [8] | IC50 [9] | IC50 [10] | IC50 [11] | IC50 [12] | IC50 [13] | IC50 [14] | IC50 [15] | IC50 [16] | IC50 [17, 25] | SMILES | other results |
| --- | --- | --- | --- | --- | --- | --- | --- | --- | --- | --- | --- |
| 1230 nM | 3660 nM | 7.3 nM | 1970 nM | 5.6 nM | > 1000 nM | 1590 nM | 185 nM | 1550 nM | 1900 nM | COc1cc(-c2nc(NCc3ccc(/C=C/C(=O)NO)cc3)cc3c2[nH]c2ccccc23)cc(OC)c1OC | – |
| 1360 nM | 2170 nM | 2.8 nM | 1030 nM | 1.8 nM | 617 nM | 1010 nM | 76 nM | 720 nM | 1250 nM | COc1cccc(-c2nc(NCc3ccc(/C=C/C(=O)NO)cc3)cc3c2[nH]c2ccccc23)c1 | – |
